Experimental findings from ChEMBL document CHEMBL4251567 (Eur J Med Chem, 2018) are described below.

Each structure is given as a SMILES string.

Experiment [1] addresses Histone deacetylase 3 (Homo sapiens) (UniProt O15379). The experiment in a line: Inhibition of HDAC3 in human HeLa-S3 cell lysates assessed as remaining activity at 5 uM preincubated for 15 mins followed by HDAC-Glo substrate addition measured after 30 to 40 mins by […] relative to control. The procedure, abridged: (§1)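 Antibody-capture (ELISA-type) assay: HDAC antibody coated in carbonate/bicarbonate buffer pH 9.4, wells blocked with 5% milk in TBST. HeLa-S3 lysate added at 1 mg/mL for HDAC3, 1 h at 4 °C, then washed. Inhibitor in DMSO preincubated 15 min at RT in HDAC-Glo buffer. HDAC-Glo reagent added, luminescence read after 30-40 min. Concentrations are final. Background = no-antibody well; activity given as % of DMSO control.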

For experiment [2] the target is unchanged. The experiment in a line: Inhibition of HDAC3 in human HeLa-S3 cell lysates assessed as remaining activity at 1.25 uM preincubated for 15 mins followed by HDAC-Glo substrate addition measured after 30 to 40 mins by […] relative to control. The procedure, abridged:
as §1

The target of experiment [3] is Histone deacetylase 2 (Homo sapiens) (UniProt Q92769). In words: Inhibition of HDAC2 in human HeLa-S3 cell lysates assessed as remaining activity at 1 x 10^-6 M preincubated for 15 mins followed by HDAC-Glo substrate addition measured after 30 to 40 mins by […] relative to control. The gist of the method: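 Same antibody-capture format as the other class I isoforms. HeLa-S3 lysate added at 100 μg/mL for HDAC1 and HDAC2, 1 h at 4 °C, then washed. Inhibitor in DMSO preincubated 15 min at RT; HDAC-Glo reagent added and luminescence read after 30-40 min. Concentrations are final. Signal corrected against a well without antibody; activity expressed as % of DMSO control.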

Experiment [4] addresses Histone deacetylase 3 (Homo sapiens) (UniProt O15379). In words: Inhibition of HDAC3 in human HeLa-S3 cell lysates assessed as remaining activity at 1.6 x 10^-5 M preincubated for 15 mins followed by HDAC-Glo substrate addition measured after 30 to 40 mins by […] relative to control. The gist of the method:
as §1

Experiment [5] shares this target. In words: Inhibition of HDAC3 in human HeLa-S3 cell lysates assessed as remaining activity at 2 x 10^-6 M preincubated for 15 mins followed by HDAC-Glo substrate addition measured after 30 to 40 mins by […] relative to control. The procedure, abridged:
as §1

For experiment [6], the target named is T1, Protein deacetylase HDAC6 (Homo sapiens) (UniProt Q9UBN7).
T1 sequence (whole entry): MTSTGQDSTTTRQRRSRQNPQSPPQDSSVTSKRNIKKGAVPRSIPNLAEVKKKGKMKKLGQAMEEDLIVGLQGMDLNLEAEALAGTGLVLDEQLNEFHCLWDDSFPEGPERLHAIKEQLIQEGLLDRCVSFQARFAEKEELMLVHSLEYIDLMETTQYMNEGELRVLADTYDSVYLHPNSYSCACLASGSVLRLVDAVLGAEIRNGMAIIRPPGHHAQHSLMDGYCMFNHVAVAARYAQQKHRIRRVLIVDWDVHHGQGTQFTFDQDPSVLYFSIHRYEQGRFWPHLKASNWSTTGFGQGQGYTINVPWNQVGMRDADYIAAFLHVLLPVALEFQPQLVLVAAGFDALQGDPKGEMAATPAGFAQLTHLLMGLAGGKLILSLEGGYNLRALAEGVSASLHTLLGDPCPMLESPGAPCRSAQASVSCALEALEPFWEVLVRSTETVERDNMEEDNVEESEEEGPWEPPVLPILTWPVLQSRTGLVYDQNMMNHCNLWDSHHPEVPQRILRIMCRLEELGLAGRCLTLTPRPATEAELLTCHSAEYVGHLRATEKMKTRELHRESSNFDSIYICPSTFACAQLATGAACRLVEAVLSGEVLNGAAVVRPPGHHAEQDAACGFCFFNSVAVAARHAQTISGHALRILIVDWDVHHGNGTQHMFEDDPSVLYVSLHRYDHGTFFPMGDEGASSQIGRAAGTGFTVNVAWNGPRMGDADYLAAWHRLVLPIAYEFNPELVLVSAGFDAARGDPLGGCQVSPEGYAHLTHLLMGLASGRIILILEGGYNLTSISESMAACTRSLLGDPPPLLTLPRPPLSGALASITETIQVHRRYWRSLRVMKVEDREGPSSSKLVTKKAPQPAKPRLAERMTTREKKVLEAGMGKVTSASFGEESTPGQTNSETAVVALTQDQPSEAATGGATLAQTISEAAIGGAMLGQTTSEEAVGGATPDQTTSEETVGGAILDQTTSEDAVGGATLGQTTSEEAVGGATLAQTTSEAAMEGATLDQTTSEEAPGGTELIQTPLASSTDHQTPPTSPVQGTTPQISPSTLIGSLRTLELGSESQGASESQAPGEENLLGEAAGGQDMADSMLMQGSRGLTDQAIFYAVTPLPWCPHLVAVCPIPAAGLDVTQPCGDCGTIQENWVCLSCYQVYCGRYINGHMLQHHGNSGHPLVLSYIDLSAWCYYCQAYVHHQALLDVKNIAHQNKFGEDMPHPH
In words: Inhibition of HDAC6 in human HeLa-S3 cell lysates assessed as remaining activity at […] preincubated for 15 mins followed by HDAC-Glo substrate addition measured after 30 to 40 mins by […] relative to control.

The target of experiment [7] is Histone deacetylase 1 (Homo sapiens) (UniProt Q13547). The experiment in a line: Inhibition of HDAC1 in human HeLa-S3 cell lysates assessed as remaining activity at 8 x 10^-6 M preincubated for 15 mins followed by HDAC-Glo substrate addition measured after 30 to 40 mins by […] relative to control.
Histone deacetylase 1 (Homo sapiens), sequence (Q13547 whole entry): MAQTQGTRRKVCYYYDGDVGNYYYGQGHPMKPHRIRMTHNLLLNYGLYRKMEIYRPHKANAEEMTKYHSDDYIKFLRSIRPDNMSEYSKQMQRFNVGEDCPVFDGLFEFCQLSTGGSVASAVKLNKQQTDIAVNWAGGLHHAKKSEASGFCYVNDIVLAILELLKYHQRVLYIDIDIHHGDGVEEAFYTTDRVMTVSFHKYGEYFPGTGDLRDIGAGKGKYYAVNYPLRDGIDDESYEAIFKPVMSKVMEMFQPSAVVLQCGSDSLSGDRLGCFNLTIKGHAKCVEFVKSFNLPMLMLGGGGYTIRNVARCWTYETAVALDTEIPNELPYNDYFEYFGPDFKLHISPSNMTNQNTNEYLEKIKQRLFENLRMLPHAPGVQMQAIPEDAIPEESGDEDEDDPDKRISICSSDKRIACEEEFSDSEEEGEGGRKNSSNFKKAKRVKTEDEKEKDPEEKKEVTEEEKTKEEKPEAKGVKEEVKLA

Histone deacetylase 3 (Homo sapiens), sequence (O15379 whole entry): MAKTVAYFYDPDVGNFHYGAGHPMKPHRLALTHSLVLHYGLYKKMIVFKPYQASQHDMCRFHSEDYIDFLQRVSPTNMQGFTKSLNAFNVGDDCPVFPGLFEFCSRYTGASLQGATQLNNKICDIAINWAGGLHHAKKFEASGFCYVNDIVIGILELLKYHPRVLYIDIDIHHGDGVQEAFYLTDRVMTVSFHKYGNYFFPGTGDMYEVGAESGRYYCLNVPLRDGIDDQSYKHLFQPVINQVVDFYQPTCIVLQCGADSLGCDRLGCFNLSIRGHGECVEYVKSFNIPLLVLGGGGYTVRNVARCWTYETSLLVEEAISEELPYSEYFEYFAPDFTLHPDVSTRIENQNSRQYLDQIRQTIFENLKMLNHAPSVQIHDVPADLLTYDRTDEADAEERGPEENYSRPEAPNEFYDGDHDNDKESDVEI
Histone deacetylase 2 (Homo sapiens), sequence (Q92769 whole entry, canonical isoform): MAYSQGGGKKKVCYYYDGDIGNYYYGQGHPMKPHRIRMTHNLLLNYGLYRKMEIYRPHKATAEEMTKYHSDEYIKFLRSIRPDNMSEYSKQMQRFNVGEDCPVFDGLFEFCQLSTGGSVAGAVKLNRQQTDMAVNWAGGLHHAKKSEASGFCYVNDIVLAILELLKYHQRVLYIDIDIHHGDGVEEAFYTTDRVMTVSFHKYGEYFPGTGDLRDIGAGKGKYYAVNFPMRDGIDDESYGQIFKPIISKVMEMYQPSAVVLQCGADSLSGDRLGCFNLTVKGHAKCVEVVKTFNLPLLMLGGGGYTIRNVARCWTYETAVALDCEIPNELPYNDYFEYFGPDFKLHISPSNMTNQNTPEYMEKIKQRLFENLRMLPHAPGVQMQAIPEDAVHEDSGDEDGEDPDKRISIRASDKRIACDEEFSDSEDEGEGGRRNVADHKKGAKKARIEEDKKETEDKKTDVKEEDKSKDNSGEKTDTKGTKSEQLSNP

For `O=C(CCC(CCCC(=O)Nc1ccccc1)Cc1ccccc1)NO` (racemic), in experiment [1], the Activity stood at 90%.

With `CCCCCCC(CCCC(=O)Nc1ccccc1)CCC(=O)NO` (configuration not stated), the Activity in experiment [2] amounted to 100%.

In the case of `CCC(CCCC(=O)Nc1ccccc1)CCC(=O)NO` (configuration not stated), the Activity in experiment [3] worked out at 86%; in experiment [4], 17%; in experiment [5], 71%; in experiment [6], 18%; in experiment [7], 32%.
